Data taken from ChEMBL document CHEMBL1140788, “Development of CXCR3 antagonists. Part 3: Tropenyl and homotropenyl-piperidine urea derivatives” (Bioorg Med Chem Lett, 2008).
Converted amounts (≈) assume the structure as drawn. The source made the active and inactive calls. The rule behind the calls is not given here.

Experiments:
Cytochrome P450 2D6 = Cytochrome P450 2D6 (Homo sapiens, UniProt P10635); test: Inhibition of CYP2D6; format: ADME
[1] = biological target: T1, C-X-C chemokine receptor type 3 (Homo sapiens, UniProt P49682); test: Antagonist activity at human CXCR3 by [35S]GTP-gamma-S binding assay; format: functional
T1 sequence (P49682 whole entry): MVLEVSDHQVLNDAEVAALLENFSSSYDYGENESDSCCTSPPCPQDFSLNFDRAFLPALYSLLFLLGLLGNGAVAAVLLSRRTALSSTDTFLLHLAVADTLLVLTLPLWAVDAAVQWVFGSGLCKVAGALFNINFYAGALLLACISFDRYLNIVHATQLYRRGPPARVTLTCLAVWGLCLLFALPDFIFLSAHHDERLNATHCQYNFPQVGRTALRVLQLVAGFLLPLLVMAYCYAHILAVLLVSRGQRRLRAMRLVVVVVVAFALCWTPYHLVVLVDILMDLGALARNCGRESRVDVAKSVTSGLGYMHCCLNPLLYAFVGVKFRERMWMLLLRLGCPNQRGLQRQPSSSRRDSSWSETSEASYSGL

[2] = biological target: T2, C-X-C chemokine receptor type 3 (Mus musculus, UniProt O88410); test: Antagonist activity at mouse CXCR3; format: functional
T2 sequence (O88410 whole entry): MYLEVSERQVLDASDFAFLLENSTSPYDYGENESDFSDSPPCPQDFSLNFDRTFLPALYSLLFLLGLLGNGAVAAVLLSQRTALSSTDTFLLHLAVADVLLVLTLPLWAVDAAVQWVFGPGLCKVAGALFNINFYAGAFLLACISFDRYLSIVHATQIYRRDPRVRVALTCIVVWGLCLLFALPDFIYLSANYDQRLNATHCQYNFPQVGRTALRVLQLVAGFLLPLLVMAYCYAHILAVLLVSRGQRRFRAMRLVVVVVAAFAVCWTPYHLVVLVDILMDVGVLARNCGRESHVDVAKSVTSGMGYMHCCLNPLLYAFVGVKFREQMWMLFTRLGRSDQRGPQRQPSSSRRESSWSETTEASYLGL

[3] = Distribution coefficient, log D at pH 7.4; format: physicochemical; conditions: octanol/water
Summary of the method: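 Octanol–water partition at pH 7.4.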

[4] = Intrinsic clearance in human liver microsomes at 0.5 uM; format: ADME, Microsome
Homo sapiens = species on record: Homo sapiens; test: Protein binding to human plasma; conditions: read-out: PPB
[5] = Solubility at pH 6.5 buffer; format: physicochemical
[6] = Oral bioavailability in BALB/c mouse at 30 mg/kg; format: ADME, organism-based; conditions: in vivo
Summary of the method: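 Balb/c mice given 30 mg/kg orally; plasma concentrations followed over time, sampled from 0 to 16 h post dose.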

[7] = Half life in mouse; format: ADME, organism-based; conditions: in vivo
Mus musculus [8] = species on record: Mus musculus; test: In vitro inhibition of CXCL11-induced mouse CXCR3 receptor internalization in mouse T cells in presence of 90% naive mouse plasma; conditions: T-cell, read-out: pA2 (converted)
[9] = biological target: 5-hydroxytryptamine receptor 5A (Homo sapiens, UniProt P47898); test: Inhibition of 5HT5A receptor
[10] = biological target: T3, 5-hydroxytryptamine receptor 1A (Homo sapiens, UniProt P08908); test: Inhibition of 5HT1A receptor
T3 sequence (P08908 whole entry): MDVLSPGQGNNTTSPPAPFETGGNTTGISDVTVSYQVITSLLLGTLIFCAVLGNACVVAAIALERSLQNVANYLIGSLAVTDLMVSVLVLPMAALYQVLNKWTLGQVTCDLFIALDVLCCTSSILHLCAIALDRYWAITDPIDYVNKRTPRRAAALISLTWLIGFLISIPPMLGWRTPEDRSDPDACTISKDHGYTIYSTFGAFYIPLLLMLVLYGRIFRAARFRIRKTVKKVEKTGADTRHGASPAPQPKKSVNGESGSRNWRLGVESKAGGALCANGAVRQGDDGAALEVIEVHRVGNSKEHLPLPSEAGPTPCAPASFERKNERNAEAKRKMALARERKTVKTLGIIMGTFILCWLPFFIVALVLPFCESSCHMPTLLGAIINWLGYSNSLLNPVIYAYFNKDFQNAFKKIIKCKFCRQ

[11] = biological target: T4, Muscarinic acetylcholine receptor M2 (Homo sapiens, UniProt P08172); test: Inhibition of muscarinic M2 receptor
T4 sequence (P08172 whole entry): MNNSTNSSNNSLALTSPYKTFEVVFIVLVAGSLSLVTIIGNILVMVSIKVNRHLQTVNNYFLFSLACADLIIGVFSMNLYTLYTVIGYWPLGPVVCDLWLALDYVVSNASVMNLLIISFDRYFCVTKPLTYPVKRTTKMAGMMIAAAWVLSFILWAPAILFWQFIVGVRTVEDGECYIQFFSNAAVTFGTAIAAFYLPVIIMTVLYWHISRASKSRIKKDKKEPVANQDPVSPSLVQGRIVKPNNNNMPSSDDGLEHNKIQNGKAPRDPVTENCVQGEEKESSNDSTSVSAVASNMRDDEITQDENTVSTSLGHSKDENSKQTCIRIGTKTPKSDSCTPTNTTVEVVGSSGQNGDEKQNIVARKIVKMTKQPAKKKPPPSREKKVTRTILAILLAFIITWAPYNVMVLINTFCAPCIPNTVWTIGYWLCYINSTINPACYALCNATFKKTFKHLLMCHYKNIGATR

Mus musculus [12] = test: Ex vivo inhibition of CXCL11-induced mouse CXCR3 receptor internalization in mouse T cells at 30 mg/kg, po after 10 hrs; format: functional, organism-based; design: dose 30 mg/kg; conditions: T-cell
Summary of the method: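 Mice were dosed orally at 30 mg/kg, and plasma was taken at each timepoint after dosing. Activated murine T cells were incubated with that plasma, then stimulated with 3 nM CXCL11 (A75) for 60 min at 37 °C. Agonist was removed and surface CXCR3 was measured by flow cytometry.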

[13] = biological target: Muscarinic acetylcholine receptor M3 (Homo sapiens, UniProt P20309); test: Inhibition of muscarinic M3 receptor
[14] = Inhibition of sodium channel
[15] = biological target: T5, Muscarinic acetylcholine receptor M1 (Homo sapiens, UniProt P11229); test: Inhibition of muscarinic M1 receptor
T5 sequence (P11229 whole entry): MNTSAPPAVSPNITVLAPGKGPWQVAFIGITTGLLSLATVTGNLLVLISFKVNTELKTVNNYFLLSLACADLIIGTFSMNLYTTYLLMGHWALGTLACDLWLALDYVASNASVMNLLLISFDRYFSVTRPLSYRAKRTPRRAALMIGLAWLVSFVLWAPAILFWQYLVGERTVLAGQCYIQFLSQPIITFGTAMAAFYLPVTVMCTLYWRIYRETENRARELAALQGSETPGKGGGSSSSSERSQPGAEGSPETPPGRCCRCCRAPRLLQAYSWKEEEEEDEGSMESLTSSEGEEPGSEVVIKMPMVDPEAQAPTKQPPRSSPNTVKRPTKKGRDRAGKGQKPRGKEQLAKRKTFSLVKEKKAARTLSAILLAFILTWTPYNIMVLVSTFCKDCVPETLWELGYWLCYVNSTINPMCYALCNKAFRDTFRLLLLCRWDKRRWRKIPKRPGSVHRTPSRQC

Mus musculus [16] = test: Ex vivo inhibition of CXCL11-induced mouse CXCR3 receptor internalization in mouse T cells at 30 mg/kg, po after 4 hrs; format: functional, organism-based; design: dose 30 mg/kg; conditions: T-cell
Summary of the method: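 Mice dosed orally at 30 mg/kg; plasma collected at timepoints post dose and incubated with activated murine T cells, then 3 nM CXCL11 (A75) for 60 min at 37 °C; agonist removed, surface CXCR3 measured by flow cytometry.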

Cytochrome P450 2D6, sequence (P10635 whole entry): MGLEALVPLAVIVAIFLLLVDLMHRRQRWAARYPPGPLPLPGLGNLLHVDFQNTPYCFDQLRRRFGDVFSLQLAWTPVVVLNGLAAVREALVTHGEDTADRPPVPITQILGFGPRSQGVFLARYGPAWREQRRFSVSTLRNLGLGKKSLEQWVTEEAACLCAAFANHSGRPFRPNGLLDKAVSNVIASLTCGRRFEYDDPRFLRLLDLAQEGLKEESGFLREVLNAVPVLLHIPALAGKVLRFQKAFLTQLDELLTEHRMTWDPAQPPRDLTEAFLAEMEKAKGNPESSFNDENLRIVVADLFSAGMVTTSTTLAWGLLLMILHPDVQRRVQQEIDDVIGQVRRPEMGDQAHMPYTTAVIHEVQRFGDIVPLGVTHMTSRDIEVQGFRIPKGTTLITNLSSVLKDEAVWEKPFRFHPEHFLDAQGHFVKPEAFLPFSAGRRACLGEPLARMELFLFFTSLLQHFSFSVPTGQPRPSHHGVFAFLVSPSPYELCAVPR
5-hydroxytryptamine receptor 5A, sequence (P47898 whole entry): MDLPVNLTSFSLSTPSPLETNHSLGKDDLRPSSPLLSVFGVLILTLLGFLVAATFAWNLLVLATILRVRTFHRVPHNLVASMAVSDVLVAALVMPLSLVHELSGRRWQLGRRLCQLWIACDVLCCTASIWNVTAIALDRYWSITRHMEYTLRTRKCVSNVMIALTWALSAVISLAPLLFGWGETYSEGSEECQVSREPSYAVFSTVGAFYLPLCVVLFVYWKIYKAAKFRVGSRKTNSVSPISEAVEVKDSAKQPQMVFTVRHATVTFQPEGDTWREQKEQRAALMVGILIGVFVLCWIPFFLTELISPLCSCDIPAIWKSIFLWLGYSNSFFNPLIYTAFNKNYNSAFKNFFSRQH
Muscarinic acetylcholine receptor M3, sequence (P20309 whole entry): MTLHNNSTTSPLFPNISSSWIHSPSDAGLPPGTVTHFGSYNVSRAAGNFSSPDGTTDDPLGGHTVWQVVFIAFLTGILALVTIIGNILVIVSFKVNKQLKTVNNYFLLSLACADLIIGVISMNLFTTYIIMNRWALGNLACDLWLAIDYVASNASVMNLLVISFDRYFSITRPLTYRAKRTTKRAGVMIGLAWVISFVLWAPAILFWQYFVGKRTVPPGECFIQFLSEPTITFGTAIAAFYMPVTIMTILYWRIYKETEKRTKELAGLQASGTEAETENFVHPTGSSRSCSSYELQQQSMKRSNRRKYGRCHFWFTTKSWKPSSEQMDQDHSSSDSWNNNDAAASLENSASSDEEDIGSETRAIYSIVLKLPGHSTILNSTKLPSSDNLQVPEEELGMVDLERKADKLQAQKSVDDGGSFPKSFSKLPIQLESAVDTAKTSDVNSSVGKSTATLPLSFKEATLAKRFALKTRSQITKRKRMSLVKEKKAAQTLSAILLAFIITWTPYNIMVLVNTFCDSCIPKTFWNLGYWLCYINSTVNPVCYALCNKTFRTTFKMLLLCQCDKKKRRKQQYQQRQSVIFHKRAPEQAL

Compound	Ki [1] [nM]	Ki [2] [nM]	logD [3]	microsomal CLint at 0.5 µM [4] [µL/min/mg]	solubility [5] [µg/mL]	also measured
CC1(C)[C@H]2CC=C(CN3CCC(NC(=O)Nc4cc(C(F)(F)F)cc(C(F)(F)F)c4)CC3)[C@@H]1C2	26	400	5.1	82	< 1	Ki (Cytochrome P450 2D6): 5000 nM; fraction unbound (Homo sapiens): 0.001
O=C(Nc1cc(C(F)(F)F)cc(C(F)(F)F)c1)NC1CCN(CCC2CCS(=O)(=O)C2)CC1 (stereo not given)	1100	–	2.8	3.5	1360 (≈ 2710 µM)	bioavailability [6]: 52%; half-life [7]: 5.5 h
CC(C)(C)C(=O)N1C2C=C(CN3CCC(NC(=O)Nc4cc(F)cc(C(F)(F)F)c4)CC3)CC1CC2 (stereo not given)	18	100	4.2	60	–	–
CC(=O)N1CCC(CN2CCC(NC(=O)Nc3cc(C(F)(F)F)cc(C(F)(F)F)c3)CC2)CC1	180	–	3.1	4.5	850 (≈ 1720 µM)	–
CC(C)(C)C(=O)N1CCC(CN2CCC(NC(=O)Nc3cc(C(F)(F)F)cc(C(F)(F)F)c3)CC2)CC1	60	–	4.2	80	45 (≈ 83.9 µM)	fraction unbound (Homo sapiens): 0.01
CC(=O)N1C2C=C(CN3CCC(NC(=O)Nc4cc(F)cc(C(F)(F)F)c4)CC3)CC1CC2 (stereo not given)	27	120	3	11	–	–
CC(=O)N1C2C=C(CN3CCC(NC(=O)Nc4cccc(OC(C)C)c4)CC3)CC1CCC2 (stereo not given)	11	33	2.5	22	–	–
CC(=O)N1C2C=C(CN3CCC(NC(=O)Nc4cc(F)cc(OC(C)C)c4)CC3)CC1CCC2 (stereo not given)	3	6	2.7	50	–	–
O=C(Nc1cc(F)cc(C(F)(F)F)c1)NC1CCN(CC2=CC3CCC(C2)N3C(=O)C2CC2)CC1 (stereo not given)	20	80	3.4	9	–	–
CC(=O)N1C2CCC1CC(CN1CCC(NC(=O)Nc3cc(F)cc(C(F)(F)F)c3)CC1)C2 (mixture of isomers)	120	650	2.8	–	–	–
CCOC(=O)N1C2C=C(CN3CCC(NC(=O)Nc4cc(F)cc(C(F)(F)F)c4)CC3)CC1CC2 (stereo not given)	190	950	4.6	48	–	–
CC(C)(C)C(=O)N1C2C=C(CN3CCC(NC(=O)Nc4cc(F)cc(C(F)(F)F)c4)CC3)CC1CCC2 (stereo not given)	10	57	4.5	74	–	–
CC(=O)c1cccc(NC(=O)NC2CCN(CC3=CC4CCCC(C3)N4C(C)=O)CC2)c1 (stereo not given)	280	–	2.8	10	–	–
CC(=O)N1C2C=C(CN3C4CCC3CC(NC(=O)Nc3cc(F)cc(C(F)(F)F)c3)C4)CC1CCC2 (stereo not given)	7	6	3.1	7	40 (≈ 78.7 µM)	Kb (Mus musculus [8]): 95.5 nM; Ki [9]: 3000 nM; Ki (Cytochrome P450 2D6): 15000 nM; Ki [10]: 280 nM; Ki [11]: 280 nM; Activity (Mus musculus [12]): Active; Ki [13]: 1200 nM; bioavailability [6]: 70%; Ki [14]: 570 nM; Ki [15]: 230 nM
CC(C)C(=O)N1C2C=C(CN3CCC(NC(=O)Nc4cc(F)cc(C(F)(F)F)c4)CC3)CC1CC2 (stereo not given)	28	180	3.9	58	–	–
CC(=O)N1C2C=C(CN3CCC(NC(=O)Nc4cc(F)cc(C(F)(F)F)c4)CC3)CC1CCC2 (stereo not given)	9	38	3.4	9	–	Kb (Mus musculus [8]): 186 nM; Activity (Mus musculus [16]): Active
O=C(Nc1ccc2ccccc2c1)NC1CCN(C/C2=C/CCCCCC2)CC1	–	–	–	72	0.1 (≈ 0.255 µM)	bioavailability [6]: 1%; fraction unbound (Homo sapiens): < 0.001
